Data published in ChEMBL document CHEMBL4613274, “Chimeric Peptidomimetics of SOCS 3 Able to Interact with JAK2 as Anti-inflammatory Compounds” (ACS Med Chem Lett, 2020).
pKd: −log10 of the molar value. Calls of active or inactive are those of the source. The calls are words filed in the database; no cut-off is given here. Square brackets hold non-standard residues; d marks the D form. Peptide text beside a SMILES is read from it. βAla = NCCC(=O)O

Tests used:
[1] = Stability of compound in FBS assessed as residual concentration at 80 uM incubated for 2 hrs by RP-HPLC analysis; assay type: physicochemical; details: cattle, fetal bovine serum (FBS); read-out: Stability
In short: (§1)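 Pure peptides incubated in fetal bovine serum; decrease of chromatographic peak area followed over time, expressed as area percentage remaining.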

[2] = Drug distribution in cytoplasm of mouse VSMC measured after 2 hrs by confocal microscopy; assay type: ADME, subcellular; details: in vitro
In short: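 Primary murine vascular smooth muscle cells exposed to fluorescent (TAMRA-labeled), Tat 48–60-conjugated peptides; uptake and subcellular distribution imaged by confocal microscopy after 2 h.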

[3] = molecular target: Signal transducer and activator of transcription 3 (Mus musculus) (UniProt P42227); assay: Inhibition of IFNgamma and IL6 induced STAT3 activation in mouse VSMC cells assessed as decrease in STAT3 phosphorylation at 5 uM pretreated for 90 mins using TAMRA-conjugated peptide followed by IFNgamma and IL6 stimulation for 1 hr by DAPI staining based immunofluorescence assay relative to control; assay type: cell-based
In short: (§2)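 Primary mouse VSMCs stimulated with IFNγ+IL-6 with or without TAMRA-labeled peptide 5 μM; immunofluorescence for phospho-STAT3 with DAPI nuclear counterstain, confocal imaging. P-STAT3 fluorescence intensity given as percentage, mean ± SEM, n = 3 independent experiments.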

[4] = molecular target: Signal transducer and activator of transcription 3 (Mus musculus) (UniProt P42227); assay: Inhibition of IFNgamma and IL6 induced STAT3 nuclear translocation in mouse VSMC cells at 5 uM pretreated for 90 mins using TAMRA-conjugated peptide followed by IFNgamma and IL6 stimulation for 1 hr by DAPI staining based immunofluorescence assay relative to control; assay type: cell-based; in short: as §2
[5] = test system: RAW264.7; assay: Antiinflammatory activity against mouse RAW264.7 cells assessed as reduction in IFNgamma and IL6-induced mRNA expression of Cxcl10 at […] pretreated for 90 mind followed by IFNgamma and IL6 stimulation for 1 hr by Trizol reagent based RT-PCR analysis; assay type: functional, cell-based
In short: (§3)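 RAW264.7 murine macrophage-like cells; peptides (conjugated to HIV Tat 48–60 for cell entry) or Ala/Arg negative-control peptide at 12.5 μM, then IFNγ+IL-6 stimulation 1 h. Cxcl10, Ccl5 and Nox2 mRNA quantified by real-time PCR.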

[6] = test system: RAW264.7; assay: Antiinflammatory activity against mouse RAW264.7 cells assessed as reduction in IFNgamma and IL6-induced mRNA expression of Ccl5 at […] pretreated for 90 mind followed by IFNgamma and IL6 stimulation for 1 hr by Trizol reagent based RT-PCR analysis; assay type: functional, cell-based; in short: as §3
[7] = test system: RAW264.7; assay: Antioxidant activity against mouse RAW264.7 cells assessed as reduction in IFNgamma and IL6-induced mRNA expression of Nox2 at […] pretreated for 90 mind followed by IFNgamma and IL6 stimulation for 1 hr by Trizol reagent based RT-PCR analysis; assay type: functional, cell-based; in short: as §3
[8] = molecular target: Tyrosine-protein kinase JAK2 (Homo sapiens, UniProt O60674); assay: Binding affinity to human N-terminal His-tagged JAK2 catalytic domain (826 to 1132 end residues) at 25 degree C by microscale thermophoresis assay
In short: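 JAK2 catalytic domain binding by microscale thermophoresis; labeled target with 1:1 serial dilutions of peptide (14–16 samples) from stocks of ~404–409 μM in labeling buffer pH 7.5. Temperature-induced fluorescence change plotted versus peptide concentration; KD from fitting of binding isotherm.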

[9] = Stability of compound in FBS assessed as decrease in chromatographic peak at 80 uM incubated up to 4 hrs by RP-HPLC analysis; assay type: physicochemical; details: cattle; in short: as §1
[10] = Stability of compound in FBS assessed as drug degradation at 80 uM incubated for 2 hrs by RP-HPLC analysis; assay type: physicochemical; details: cattle, fetal bovine serum (FBS); read-out: Drug degradation; in short: as §1

Chain of Signal transducer and activator of transcription 3 (Mus musculus) (P42227 whole entry): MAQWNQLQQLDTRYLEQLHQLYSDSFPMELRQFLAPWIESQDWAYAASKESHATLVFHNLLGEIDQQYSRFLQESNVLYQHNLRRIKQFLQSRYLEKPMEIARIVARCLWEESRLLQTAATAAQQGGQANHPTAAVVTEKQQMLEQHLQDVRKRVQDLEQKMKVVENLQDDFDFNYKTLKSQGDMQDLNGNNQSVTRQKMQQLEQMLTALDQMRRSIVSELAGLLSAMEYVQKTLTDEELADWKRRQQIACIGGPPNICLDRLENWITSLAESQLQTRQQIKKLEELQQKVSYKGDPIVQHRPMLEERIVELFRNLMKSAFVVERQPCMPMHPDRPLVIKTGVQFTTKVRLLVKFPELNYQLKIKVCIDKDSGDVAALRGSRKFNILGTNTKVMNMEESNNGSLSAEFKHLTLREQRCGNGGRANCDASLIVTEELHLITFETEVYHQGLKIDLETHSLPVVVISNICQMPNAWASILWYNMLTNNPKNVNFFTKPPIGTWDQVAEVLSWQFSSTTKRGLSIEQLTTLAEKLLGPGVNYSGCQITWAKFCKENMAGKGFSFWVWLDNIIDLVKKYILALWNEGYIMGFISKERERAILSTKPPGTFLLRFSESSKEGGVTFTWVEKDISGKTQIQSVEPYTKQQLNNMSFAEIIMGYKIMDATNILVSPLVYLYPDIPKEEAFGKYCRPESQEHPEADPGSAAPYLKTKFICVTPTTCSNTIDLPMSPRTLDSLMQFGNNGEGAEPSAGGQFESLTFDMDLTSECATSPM
Chain of Tyrosine-protein kinase JAK2 (O60674 whole entry, the tested form may be a part): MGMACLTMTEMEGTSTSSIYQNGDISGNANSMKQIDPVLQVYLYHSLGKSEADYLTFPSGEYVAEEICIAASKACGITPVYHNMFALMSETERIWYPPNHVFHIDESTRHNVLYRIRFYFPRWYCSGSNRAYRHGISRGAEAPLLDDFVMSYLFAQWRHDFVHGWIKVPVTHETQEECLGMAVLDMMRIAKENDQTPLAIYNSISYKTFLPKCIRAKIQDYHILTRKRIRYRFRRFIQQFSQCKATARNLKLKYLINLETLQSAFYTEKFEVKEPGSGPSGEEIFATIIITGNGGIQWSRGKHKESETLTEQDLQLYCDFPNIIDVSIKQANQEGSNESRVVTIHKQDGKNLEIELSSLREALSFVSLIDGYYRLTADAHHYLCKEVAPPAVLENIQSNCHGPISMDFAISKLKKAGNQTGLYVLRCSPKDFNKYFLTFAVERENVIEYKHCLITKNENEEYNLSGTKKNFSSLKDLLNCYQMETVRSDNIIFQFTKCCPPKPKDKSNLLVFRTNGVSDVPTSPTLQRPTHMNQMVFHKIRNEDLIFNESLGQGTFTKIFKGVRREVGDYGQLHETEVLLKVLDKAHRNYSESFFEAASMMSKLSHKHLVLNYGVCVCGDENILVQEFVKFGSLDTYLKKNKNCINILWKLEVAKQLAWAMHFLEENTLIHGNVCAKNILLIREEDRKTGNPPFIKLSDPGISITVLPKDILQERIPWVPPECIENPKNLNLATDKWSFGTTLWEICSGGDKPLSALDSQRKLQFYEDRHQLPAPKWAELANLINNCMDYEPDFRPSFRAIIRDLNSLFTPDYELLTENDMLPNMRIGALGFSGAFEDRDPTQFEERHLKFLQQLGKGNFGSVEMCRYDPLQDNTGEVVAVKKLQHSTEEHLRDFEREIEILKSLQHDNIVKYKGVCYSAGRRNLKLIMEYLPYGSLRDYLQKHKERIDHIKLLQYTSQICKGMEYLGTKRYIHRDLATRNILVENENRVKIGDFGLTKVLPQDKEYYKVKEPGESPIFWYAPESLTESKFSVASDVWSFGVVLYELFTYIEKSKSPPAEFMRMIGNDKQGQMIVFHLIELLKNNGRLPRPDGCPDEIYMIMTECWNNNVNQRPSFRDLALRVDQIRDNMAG

Row | Compound | remaining at 2 h, 80 µM [1] [%] | Drug uptake [2] | inhibition [3] [%] | inhibition [4] | Activity [5] | Activity [6] | Activity [7] | Activity [8] | pKd [8] | Stability [9] | metabolised at 2 h, 80 µM [10] [%]
1 | CC(=O)N[C@@H](CC(C)C)C(=O)N[C@@H](CCCCN)C(=O)N[C@H](C(=O)N[C@@H](Cc1ccccc1)C(=O)N[C@@H](CO)C(=O)N[C@@H](CO)C(=O)N[C@@H](CCCCN)C(=O)N[C@@H](CO)C(=O)N[C@@H](CCC(=O)O)C(=O)N[C@@H](Cc1ccc(O)cc1)C(=O)N[C@@H](CCC(N)=O)C(=O)N[C@@H](CC(C)C)C(=O)N[C@H](C(=O)N[C@H](C(=O)N[C@@H](CC(N)=O)C(=O)N[C@@H](C)C(=O)N[C@H](C(=O)N[C@@H](CCCNC(=N)N)C(=O)N[C@@H](CCCCN)C(=O)N[C@@H](CC(C)C)C(=O)N[C@@H](CCC(N)=O)C(=O)N[C@@H](CCC(=O)O)C(=O)N[C@@H](CO)C(=O)NCC(N)=O)C(C)C)C(C)C)C(C)C)[C@@H](C)O | 40 | Active | 65 | Active | Active | Active | Active | – | – | – | –
2 | CC(=O)N[C@@H](CCCCN)C(=O)NCCC(=O)N[C@@H](Cc1ccccc1)C(=O)N[C@@H](CO)C(=O)N[C@@H](CO)C(=O)N[C@@H](CCCCN)C(=O)N[C@@H](CO)C(=O)N[C@@H](CCC(=O)O)C(=O)N[C@@H](Cc1ccc(O)cc1)C(=O)N[C@@H](CCC(N)=O)C(=O)N[C@@H](CC(C)C)C(=O)NCCC(=O)NCCC(=O)N[C@@H](Cc1ccccc1)C(=O)N[C@@H](Cc1ccc(O)cc1)C(=O)N[C@@H](Cc1c[nH]c2ccccc12)C(=O)N[C@@H](CO)C(=O)N[C@@H](C)C(=O)N[C@H](C(=O)N[C@H](C(N)=O)[C@@H](C)O)C(C)C (Ac-K[βAla]FSSKSEYQL[βAla][βAla]FYWSAVT-NH2) | 70 | Active | 65 | Active | Active | Active | Active | Dose-dependent effect | 4.96 | Stable | –
3 | Ac-AAARAAARAAARAAARAAARAAAA-NH2 | – | – | – | inactive | inactive | inactive | inactive | – | – | – | –
4 | Ac-FSSKSEYQLVVNAVRKLQESGFYWSAVT-NH2 | – | – | – | – | – | – | – | Dose-dependent effect | – | Stable | 100
5 | Ac-VVNAVRKLQESGFYWSAVT-NH2 | – | – | – | – | – | – | – | Dose-dependent effect | – | Stable | –
